According to ChEMBL document CHEMBL5058577, “EUbOPEN Chemogenomics Library 2 (Multiplex)” (2022):

Tested on: Fibroblast
Assay: Multiplex assay against human fibroblast
Format: toxicity, cell-based
Procedure, shortened: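 Hoechst33342, BioTracker Green Microtubule Cytoskeleton Dye, MitoTracker Red and Annexin V Alexa Fluor 680 were added to live cells at seeding, and imaging on a CQ1 microscope at 37°C and 5% CO2 followed compound addition. Gating by CellPathfinder machine learning separated cells into Hoechst high-intensity objects or normal cells, then normal cells into healthy, pyknosed or fragmented nuclei, then pyknosed cells into mitotic or apoptotic. Per cents of healthy-nucleus cells are reported for the tubulin, mitochondrial-mass and membrane-permeability phenotypes.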

[1] = 12 h, 1 µM, compound concentration 1 uM, replicate 1
[2] = 12 h, 1 µM, compound concentration 1 uM, replicate 2
[3] = 12 h, 10 µM, compound concentration 10 uM, replicate 1
[4] = 12 h, 10 µM, compound concentration 10 uM, replicate 2
[5] = 24 h, 1 µM, compound concentration 1 uM, replicate 1
[6] = 24 h, 1 µM, compound concentration 1 uM, replicate 2
[7] = 24 h, 10 µM, compound concentration 10 uM, replicate 1
[8] = 24 h, 10 µM, compound concentration 10 uM, replicate 2
[9] = 48 h, 1 µM, compound concentration 1 uM, replicate 1
[10] = 48 h, 1 µM, compound concentration 1 uM, replicate 2
[11] = 48 h, 10 µM, compound concentration 10 uM, replicate 1
[12] = 48 h, 10 µM, compound concentration 10 uM, replicate 2

CC(/C=C1\SC(=S)N(CCCC(=O)Nc2ccc(C(=O)O)c(O)c2)C1=O)=C\c1ccccc1
Population Apoptotic (%) [1]: 50% | Population Fragmented Nuclei (%) [1]: 14% | Population Healthy Nuclei (%) [1]: 71% | Population Hoechst High Intensity Objects (%) [1]: 2% | Population Membrane Permeable-Phenotype (%) [1]: 0% | Population Mitochondria Different-Phenotype (%) [1]: 2% | Population Mitotic Cells (%) [1]: 50% | Population Normal (%) [1]: 97% | Population Pyknosed Nuclei (%) [1]: 13% | Population Tubulin-Different-Phenotype (%) [1]: 28% | Total Cell Count [1]: 206 | Population Apoptotic (%) [2]: 33% | Population Fragmented Nuclei (%) [2]: 19% | Population Healthy Nuclei (%) [2]: 60% | Population Hoechst High Intensity Objects (%) [2]: 3% | Population Membrane Permeable-Phenotype (%) [2]: 13% | Population Mitochondria Different-Phenotype (%) [2]: 9% | Population Mitotic Cells (%) [2]: 66% | Population Normal (%) [2]: 96% | Population Pyknosed Nuclei (%) [2]: 19% | Population Tubulin-Different-Phenotype (%) [2]: 54% | Total Cell Count [2]: 157 | Population Apoptotic (%) [3]: 56% | Population Fragmented Nuclei (%) [3]: 15% | Population Healthy Nuclei (%) [3]: 70% | Population Hoechst High Intensity Objects (%) [3]: 2% | Population Membrane Permeable-Phenotype (%) [3]: 0% | Population Mitochondria Different-Phenotype (%) [3]: 5% | Population Mitotic Cells (%) [3]: 43% | Population Normal (%) [3]: 97% | Population Pyknosed Nuclei (%) [3]: 13% | Population Tubulin-Different-Phenotype (%) [3]: 44% | Total Cell Count [3]: 123 | Population Apoptotic (%) [4]: 40% | Population Fragmented Nuclei (%) [4]: 19% | Population Healthy Nuclei (%) [4]: 48% | Population Hoechst High Intensity Objects (%) [4]: 4% | Population Membrane Permeable-Phenotype (%) [4]: 8% | Population Mitotic Cells (%) [4]: 59% | Population Normal (%) [4]: 95% | Population Pyknosed Nuclei (%) [4]: 31% | Population Tubulin-Different-Phenotype (%) [4]: 54% | Total Cell Count [4]: 122 | Population Apoptotic (%) [5]: 54% | Population Fragmented Nuclei (%) [5]: 17% | Population Healthy Nuclei (%) [5]: 72% | Population Hoechst High Intensity Objects (%) [5]: 1% | Population Membrane Permeable-Phenotype (%) [5]: 2% | Population Mitochondria Different-Phenotype (%) [5]: 4% | Population Mitotic Cells (%) [5]: 45% | Population Normal (%) [5]: 98% | Population Pyknosed Nuclei (%) [5]: 10% | Population Tubulin-Different-Phenotype (%) [5]: 25% | Total Cell Count [5]: 208 | Population Apoptotic (%) [6]: 33% | Population Healthy Nuclei (%) [6]: 63% | Population Hoechst High Intensity Objects (%) [6]: 2% | Population Membrane Permeable-Phenotype (%) [6]: 5% | Population Mitochondria Different-Phenotype (%) [6]: 12% | Population Mitotic Cells (%) [6]: 66% | Population Normal (%) [6]: 97% | Population Pyknosed Nuclei (%) [6]: 19% | Population Tubulin-Different-Phenotype (%) [6]: 44% | Total Cell Count [6]: 144 | Population Apoptotic (%) [7]: 66% | Population Fragmented Nuclei (%) [7]: 11% | Population Healthy Nuclei (%) [7]: 81% | Population Hoechst High Intensity Objects (%) [7]: 0% | Population Membrane Permeable-Phenotype (%) [7]: 0% | Population Mitochondria Different-Phenotype (%) [7]: 4% | Population Mitotic Cells (%) [7]: 33% | Population Normal (%) [7]: 99% | Population Pyknosed Nuclei (%) [7]: 7% | Population Tubulin-Different-Phenotype (%) [7]: 25% | Total Cell Count [7]: 119 | Population Apoptotic (%) [8]: 53% | Population Fragmented Nuclei (%) [8]: 20% | Population Healthy Nuclei (%) [8]: 53% | Population Hoechst High Intensity Objects (%) [8]: 4% | Population Membrane Permeable-Phenotype (%) [8]: 11% | Population Mitotic Cells (%) [8]: 46% | Population Normal (%) [8]: 95% | Population Pyknosed Nuclei (%) [8]: 26% | Population Tubulin-Different-Phenotype (%) [8]: 70% | Total Cell Count [8]: 120 | Population Apoptotic (%) [9]: 78% | Population Fragmented Nuclei (%) [9]: 24% | Population Healthy Nuclei (%) [9]: 66% | Population Hoechst High Intensity Objects (%) [9]: 3% | Population Membrane Permeable-Phenotype (%) [9]: 1% | Population Mitochondria Different-Phenotype (%) [9]: 2% | Population Mitotic Cells (%) [9]: 21% | Population Normal (%) [9]: 96% | Population Pyknosed Nuclei (%) [9]: 9% | Population Tubulin-Different-Phenotype (%) [9]: 31% | Total Cell Count [9]: 216 | Population Apoptotic (%) [10]: 45% | Population Fragmented Nuclei (%) [10]: 29% | Population Healthy Nuclei (%) [10]: 56% | Population Hoechst High Intensity Objects (%) [10]: 1% | Population Membrane Permeable-Phenotype (%) [10]: 7% | Population Mitochondria Different-Phenotype (%) [10]: 6% | Population Mitotic Cells (%) [10]: 54% | Population Normal (%) [10]: 98% | Population Pyknosed Nuclei (%) [10]: 14% | Population Tubulin-Different-Phenotype (%) [10]: 44% | Total Cell Count [10]: 159 | Population Apoptotic (%) [11]: 46% | Population Fragmented Nuclei (%) [11]: 18% | Population Healthy Nuclei (%) [11]: 69% | Population Hoechst High Intensity Objects (%) [11]: 0% | Population Membrane Permeable-Phenotype (%) [11]: 0% | Population Mitochondria Different-Phenotype (%) [11]: 1% | Population Mitotic Cells (%) [11]: 53% | Population Normal (%) [11]: 100% | Population Pyknosed Nuclei (%) [11]: 12% | Population Tubulin-Different-Phenotype (%) [11]: 33% | Total Cell Count [11]: 124 | Population Apoptotic (%) [12]: 59% | Population Fragmented Nuclei (%) [12]: 34% | Population Healthy Nuclei (%) [12]: 46% | Population Hoechst High Intensity Objects (%) [12]: 3% | Population Membrane Permeable-Phenotype (%) [12]: 5% | Population Mitochondria Different-Phenotype (%) [12]: 5% | Population Mitotic Cells (%) [12]: 40% | Population Normal (%) [12]: 96% | Population Pyknosed Nuclei (%) [12]: 19% | Population Tubulin-Different-Phenotype (%) [12]: 58% | Total Cell Count [12]: 118
